Test results published in ChEMBL document CHEMBL4513216, “Probing the Open Global Health Chemical Diversity Library for Multistage-Active Starting Points for Next-Generation Antimalarials” (ACS Infect Dis, 2020).

Experiment: Toxicity liver stage against HepG2, at 10uM
Format: cell-based
Set-up: test concentration 10 uM, cell line HepG2-A16-CD81EGFP
Settings: human, HepG2-A16-CD81EGFP cells; read-out: INHIBITION
Method in brief: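 Uninfected HepG2-A16-CD81EGFP cells, 3 × 10^3 per well, 1536-well, plated on prespotted compound at 10 μM final, parasite-free screening media added to match infected plates; puromycin 10 μM positive, DMSO 0.5% negative; run in parallel with 48 h PbLuc assay at 37 °C, 5% CO2; viability by CellTiter-Glo luminescence, normalized to controls.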

| Structure (SMILES) | cytotoxicity at 10 µM [%] |
| --- | --- |
| COCC(=O)NC[C@H]1C[C@@H]2CCN1C[C@@H]2c1cc(-c2cccs2)nn1C | 1.23 |
| CC(=O)N1CC[C@H]2CC(=O)N(Cc3ccc4c(c3)OCO4)CC[C@H]2C1 | -3.91 |
| CCSc1nnc(CCNC(=O)OC(C)(C)C)o1 | -25.9 |
| NC(=O)Cc1ccc(OCc2noc(C(=O)N3CCCC3)n2)cc1 | -13.6 |
| NC(=O)c1c(SCCN2CCCCC2)sc2c(O)cc(=O)[nH]c12 | -13.7 |
| COC(=O)NCCCn1ccnc1-c1ccccc1 | -2.27 |
| Cn1c(C(F)(F)F)nn(CCNC(=O)c2nc3ccccc3s2)c1=O | 1.79 |
| CN(C)CC1CSCCCN1S(=O)(=O)c1ccc(C(F)(F)F)cc1 (stereo unspecified) | -6.71 |
| CCN1CC[C@@]2(C(=O)N(C)C)CCN(C(=O)NC(C)C)CC[C@@H]12 | -15.2 |
| c1cc(CN2CCC3(CC2)COC(COCC2CC2)C3)co1 (stereo unspecified) | -4.19 |
| O=C(NCC1CC1)C1CCC2(CN(C(=O)c3ccno3)C2)O1 (stereo unspecified) | -138 |
| O=C(C1CCC2(CCN(c3nncs3)CC2)C1)N1CCCC1 (stereo unspecified) | 9.43 |
| Cc1occc1C(=O)N1CC[C@@H]2[C@@H](CO[C@H]2CNS(C)(=O)=O)C1 | 11.3 |
| O=C1NC2(CCN(C(=O)c3ccnnc3)CC2)CC1c1ccccc1 (stereo unspecified) | -113 |
| COCCN1C[C@@H]2OCCN(c3ccnc(N(C)C)n3)[C@@H]2C1 | -118 |
| Cn1ccnc1CN1CCC2(CC1)CC(Nc1ccccn1)CO2 (stereo unspecified) | -7.97 |
| COc1cc(C2SCC(=O)Nc3[nH]ncc32)cc(OC)c1OC (stereo unspecified) | 8.49 |
| Cc1nccc([C@@H]2C[C@@H]3CCN(S(C)(=O)=O)C[C@H]3O2)n1 | -11.3 |
| Cc1ncnc2c1CCN(c1cc(C(F)(F)F)ncn1)CC2 | -2.96 |
| Cc1c(S(=O)(=O)NC2CC2)cc2c(C)cc(=O)n3c2c1CCC3 | -1.95 |
| Cc1ccc2c(c1)c(C)cc(=O)n2CCCN | 1.14 |
| Cc1nn(C)c(C)c1-c1nccnc1CC1CCNCC1 | -2.38 |
| CC1CCc2nn(CCNC(=O)c3ccco3)c(=O)cc2C1 (stereo unspecified) | 9.15 |

| Structure (SMILES) | cytotoxicity at 10 µM [%] |
| --- | --- |
| COCC(=O)N1CCC(c2cc(-c3ccc(C)cc3)n[nH]2)C1 (stereo unspecified) | -3.39 |
| NC(=O)CN1CCCCC1c1ccc(-n2ccnc2)nc1 (stereo unspecified) | 1.6 |
| COc1cccc(CC(=O)NC(C)c2nc3cccnc3n2C(C)C)c1 (stereo unspecified) | -22.6 |
| O=C(O)CN1CCOCC(Cc2ccc(Cl)cc2)C1 (stereo unspecified) | -25.7 |
| O=C1NCC2(CCCN(Cc3cccnc3)C2)Oc2ccccc21 (stereo unspecified) | -24.1 |
| CN1CCC2(Cc3ccccc3CN(C(=O)c3ccc(Cl)cc3)C2)C1 (stereo unspecified) | -3.12 |
| CCOCC(=O)Nc1cc(-n2nnnc2C2CC2)ccc1F | -4.28 |
| CC(C)N(C)S(=O)(=O)N1CCN(Cc2ccco2)CC1 | -0.796 |
| COc1ccccc1C(C)(C)NC(=O)Nc1ccc(F)c(C(N)=O)c1 | -145 |
| COCc1c(Cl)cccc1NC(=O)CNC(=O)C(C)(C)C | -5.73 |
| CN1CCOC(CNCC(=O)NCCCc2ccccc2)C1 (stereo unspecified) | -3.23 |
| COc1ccc(CCNC(=O)C2CCOC2)c(Cl)c1 (stereo unspecified) | -2.27 |
| CC(NC(=O)Nc1cccnc1N1CCOCC1)c1ccncc1 (stereo unspecified) | 5.28 |
| OC1(CN2CCCC(Cn3cncn3)C2)CCCCC1 (stereo unspecified) | 2.96 |
| CC(CS(C)(=O)=O)N(C)C(=O)NCCCc1ccc(Cl)cc1 (stereo unspecified) | 1.8 |
| CCn1nc2c(cc1=O)CN(CCOc1ccc(C#N)cc1)CC2 | -3.73 |
| CC(c1ncc(C(C)(C)C)o1)N1CCN(c2ccncc2)CC1 (stereo unspecified) | 18.5 |
| COc1cc(C2(C(=O)N3CCN(CC(C)O)CC3)CC2)ccc1C (stereo unspecified) | -2.43 |
| O=C(CS(=O)(=O)c1ccccn1)NC1CCCc2ccccc21 (stereo unspecified) | -4.04 |
| OC(CNCCn1cccn1)COc1ccc(F)cc1 (stereo unspecified) | -16.6 |
| CCCc1nc(C)c(C(=O)NS(=O)(=O)c2cccnc2)s1 | -5.8 |
| CC(C)c1nc(CN2CCN(C(=O)Cc3ccccc3Cl)CC2)no1 | -1.96 |
| NS(=O)(=O)c1ccc(CNC(=O)c2ccc(Cl)cc2F)cc1 | -1.59 |

| Structure (SMILES) | cytotoxicity at 10 µM [%] |
| --- | --- |
| O=C(Nc1ccnn1C1CCCC1)c1ccc(NC2CC2)nc1 | 4.75 |
| Cc1cccc(C)c1OCCNC(=O)CNC(=O)C1CCCC1 | -122 |
| CC(O)CN1CCC(CN(C)Cc2ccc(C#N)cc2)CC1 (stereo unspecified) | 0.788 |
| O=C(NC1CC1)c1ccccc1NCc1cn2cccnc2n1 | 5.38 |
| CCc1ccc(-c2nn3c(nc2=O)-c2ccccc2NC3C(=O)O)cc1 (stereo unspecified) | 11.2 |
| CN(Cc1nccn1CC(F)(F)F)C(=O)c1ccc(F)c(F)c1 | -0.394 |
| CCC(=O)Nc1cccc(OCC(=O)N2C[C@H]3CC[C@H]2C3)c1 | -2.18 |
| O=C(C1CNCCN1C(=O)CCOc1ccccc1)N1CCOCC1 (stereo unspecified) | 0.311 |
| CC(C)n1cnnc1CN(C)C(=O)CCn1cnc2ccccc2c1=O | 6.4 |
| CCn1cc(CN2CCN(Cc3cc(C)cc(C)c3)C(=O)C2)cc1C#N | 1.72 |
| COCCN1CC2(CCC1=O)CCN(Cc1nnc(C)o1)CC2 | -5.81 |
| CCn1c(C2CCCN(Cc3cc(C)cc(C)c3)C2)nn(C)c1=O (stereo unspecified) | -3.12 |
| CN(C)c1ccc(-c2ccnc3c2ccn3C)nn1 | 10.9 |
| CCc1cc(N2CCS(=O)(=O)CC2)n2nc(C)c(C)c2n1 | -4.02 |
| CCOC(=O)CNC(=O)N1CCOC(Cc2ccc(OC)cc2)C1 (stereo unspecified) | -7.99 |
| O=C(NCC(F)(F)C(F)F)c1cccnc1 | 15.4 |
| COC(=O)CCCC(=O)N(C)CC1Cc2ccccc2CN1C (stereo unspecified) | -12.4 |
| O=C(c1coc2ccccc12)N1CCCC(O)(CO)CC1 (stereo unspecified) | 6.41 |
| Nc1nnc(SCC(=O)NCC(O)c2ccccc2)s1 (stereo unspecified) | 12 |
| Cc1cccc(C(C(=O)NC(C)(C)CN2CCOCC2)N(C)C)c1 (stereo unspecified) | -2.21 |
| OC1(CNc2ccc(-c3nc(C4CC4)no3)cn2)CCCCC1 | 7.72 |
| Cc1nnc(CN2CCC3(CCC(=O)N(C4CC4)C3)CC2)o1 | -6.68 |
| CSc1cccc(CC(=O)N[C@@H]2CCNC[C@H]2O)c1 | -1.72 |

| Structure (SMILES) | cytotoxicity at 10 µM [%] |
| --- | --- |
| O=S(=O)(NCCc1nc(-c2cccnc2)n[nH]1)NCc1ccccc1 | 7.02 |
| CCc1cc(C(=O)N2CCC3(CCCN(CCOC)C3=O)C2)cs1 (stereo unspecified) | -146 |
| CCc1ncc(C(=O)N2CCCC(c3nccn3CCOC)C2)cn1 (stereo unspecified) | -0.262 |
| Cc1cc(C)nc(N2C[C@H]3OC(=O)N(CCc4cccc(Cl)c4)[C@H]3C2)n1 | 6.72 |
| Cc1cnc(C)c(-c2cc(O)c3c(c2)CN(Cc2nccs2)CCO3)n1 | 1.69 |
| COCCCC1CCCCN1Cc1cn2cc(C)ccc2n1 (stereo unspecified) | 3.21 |
| Cc1ccc(CCNC(=O)Cn2nc(C)n(Cc3ccccc3)c2=O)s1 | -3.66 |
| CCOCC(=O)N1C[C@@H](NC(C)=O)[C@H](c2ccc(OC)cc2)C1 | -9.44 |
| COc1cc(CCC(=O)NC(C)(C)C)ccc1OCC(F)(F)F | -8.76 |
| NC(=O)NCC1CCCCN1C(=O)c1cccc(Cl)c1 (stereo unspecified) | -7.6 |
| CC(C)c1noc(CN2CCN(C(=O)c3cc(Cl)ccc3F)CC2)n1 | -6.8 |
| Cc1ccc(NC2CCN(C(=O)c3ccco3)CC2)nn1 | -14.3 |
| Cc1ccccc1CNC(=O)C1CCN(Cc2nccn2C)CC1 | -17.9 |
| Cc1noc2ncc(C(=O)NCC3CCCO3)cc12 (stereo unspecified) | -10.2 |
| CC(Cn1ccnc1)NC(=O)NCCc1cccs1 (stereo unspecified) | -3.16 |
| Cc1nn(C)c(N(C)C)c1CNC1CCOc2c(Cl)cccc21 (stereo unspecified) | -5.36 |
| Cc1nc(-c2ccco2)ccc1C(=O)N1CCn2c(C)nnc2C1 | -5.83 |
| O=C(CN1CCC(c2ccnn2CCO)CC1)NCC1CCCCC1 | -0.463 |
| Cc1cc(CN2CCN(CC(O)c3cccc(F)c3)CC2)no1 (stereo unspecified) | -12.2 |
| CCc1c(C(=O)NC2CCS(=O)(=O)C2)cnn1-c1ccc(C)cc1 (stereo unspecified) | -5.94 |
| Cc1nc(C)n(CC2CCCN(CC(=O)NC3CCOCC3)C2)n1 (stereo unspecified) | -11.8 |
| COc1cccc(S(=O)(=O)CCN2CCn3c(C)nnc3C2)c1 | -18.7 |
| Cc1nc(C)n(CC2CCCN2Cc2cn3ccccc3n2)n1 (stereo unspecified) | -3.05 |

| Structure (SMILES) | cytotoxicity at 10 µM [%] |
| --- | --- |
| CN(CC(=O)Nc1ccc(Br)cn1)C(=O)C(C)(C)C | -11.9 |
| CSC(C)C(=O)N(C)CC(=O)Nc1ccc(Br)cn1 (stereo unspecified) | -7.18 |
| CC(C)c1nc(C2CCCN2CC(=O)Nc2cccnc2)no1 (stereo unspecified) | -10.1 |
| NC(=O)CC1CCN(C(=O)NCCc2ccc(Cl)s2)CC1 | -8.03 |
| Cc1cc(NC(=O)NCc2ccccc2OC(F)F)n(C)n1 | 2.29 |
| O=C(NCCn1ccnc1)N1CCN(Cc2cccs2)CC1 | -7.49 |
| COC(=O)N1CC2(CCNCC2)c2cc(Cl)ccc21 | 7.71 |
| Cc1ccc(C(=O)N2CCc3ccc(=O)n(CCN(C)C)c3CC2)o1 | -2.16 |
| Cc1noc(C)c1CNCC1COCc2c(-c3ccoc3)nnn2C1 (stereo unspecified) | 8.85 |
| CN(C)S(=O)(=O)N1C[C@H]2CCC[C@@]2(COc2cccnc2)C1 | 11.8 |
| CN(C)CC(=O)N1CCc2sc(C(=O)NCC3CC3)cc21 | 1.68 |
| O=C(NC1CC1)N1CCc2ncnc(-c3ccncc3)c2CC1 | -1.04 |
| Cc1cc(C(=O)N2CCc3nc(C4CCCCN4)ncc3C2)cs1 (stereo unspecified) | -22.4 |
| CCCN1CCC2(CC1)COc1ccccc1S(=O)(=O)N(CC1CC1)C2 | -3.43 |
| CCN(CC)CCN1CC[C@H]2OCC[C@@]2(C(=O)N2CCOCC2)C1 | 4.64 |
| COc1ccc(CN2CCC3(CC2)CCN(CCN(C)C)C3=O)cc1 | -4.25 |
| Cc1cccc(CN2C[C@@H]3COC[C@]3(CNC(=O)c3cccn3C)C2)n1 | -5.64 |
| Cc1nc(CN2CCC3(CCN(c4cnn(C)c4)C3=O)C2)cs1 (stereo unspecified) | 4.15 |
| CC(C)n1c(=O)[nH]c2cn(-c3ccc(Br)cc3)c(=O)n21 | 0.843 |
